Experimental data published in ChEMBL document CHEMBL1129319, “Design and synthesis of new linear and cyclic bradykinin antagonists” (J Med Chem, 1996).
The source made the active and inactive calls. No cut-off for these calls is given here. Numbered stars: 1 amine (or outer) side, 2 acyl side, 3 side chain; on linkers, the order of the positions; unused ones are H or OH. Square brackets hold non-standard residues; d marks the D form. Peptide text beside a SMILES is read from it. * marks the point of attachment. ξ: configuration not given here. X1 = NC(N)=NCCC[C@@H](NC(=O)[C@H](Cc1ccccc1)NC(=O)N1CCC[C@H]1C(=O)[C@H](CO)N*)C(=O)O; Pentanoyl(5-guanidino) = NC(N)=NCCCCC(=O)*; Butanoyl(4-guanidino) = N=C(N)NCCCC(=O)*; Oic(3aξ,7aξ) = O=C(O)[C@@H]1CC2CCCCC2N1; NH(CH2)9CO = O=C(CCCCCCCCCN[*:1])[*:2]; Tic = O=C(O)[C@@H]1Cc2ccccc2CN1; 2Thi = N[C@@H](Cc1cccs1)C(=O)O; X2 = N=C(N)NCCCCCC(=O)*; GABA = NCCCC(=O)O

Legend:
B2 bradykinin receptor = target: T1, B2 bradykinin receptor (Oryctolagus cuniculus, UniProt Q28642); experiment: In vitro antagonistic activity against kinin-induced rabbit jugular vein contraction.; assay type: functional; conditions: for Kb: read-out: pA2 (converted)
T1 sequence (Q28642 whole entry): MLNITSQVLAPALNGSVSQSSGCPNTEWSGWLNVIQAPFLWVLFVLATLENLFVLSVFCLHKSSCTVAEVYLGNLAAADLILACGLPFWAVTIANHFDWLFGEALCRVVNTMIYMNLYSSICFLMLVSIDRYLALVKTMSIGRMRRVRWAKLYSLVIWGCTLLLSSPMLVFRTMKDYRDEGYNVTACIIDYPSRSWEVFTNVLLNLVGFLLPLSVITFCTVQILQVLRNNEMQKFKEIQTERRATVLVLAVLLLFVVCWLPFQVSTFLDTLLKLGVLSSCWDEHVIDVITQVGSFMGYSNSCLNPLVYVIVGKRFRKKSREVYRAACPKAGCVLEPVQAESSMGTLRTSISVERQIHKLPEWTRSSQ
In short: (§1)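 Rabbit jugular vein rings (B2 tissue), reference KCl 60 mM contraction then 45 min rest; antagonist, usually 10-7, 10^-6 and 10^-5 M, incubated 45 min before cumulative bradykinin; one curve per ring; pA2 by Tallarida's method with Schild slope constrained to unity, or pKB from EC50 ratio when activity appeared only at 10^-5 M.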

[1] = target: T2, B2 bradykinin receptor (Homo sapiens) (UniProt P30411); experiment: Antagonistic activity against bradykinin B2 receptor as human umbilical vein contraction; assay type: functional, tissue-based
T2 sequence (whole entry): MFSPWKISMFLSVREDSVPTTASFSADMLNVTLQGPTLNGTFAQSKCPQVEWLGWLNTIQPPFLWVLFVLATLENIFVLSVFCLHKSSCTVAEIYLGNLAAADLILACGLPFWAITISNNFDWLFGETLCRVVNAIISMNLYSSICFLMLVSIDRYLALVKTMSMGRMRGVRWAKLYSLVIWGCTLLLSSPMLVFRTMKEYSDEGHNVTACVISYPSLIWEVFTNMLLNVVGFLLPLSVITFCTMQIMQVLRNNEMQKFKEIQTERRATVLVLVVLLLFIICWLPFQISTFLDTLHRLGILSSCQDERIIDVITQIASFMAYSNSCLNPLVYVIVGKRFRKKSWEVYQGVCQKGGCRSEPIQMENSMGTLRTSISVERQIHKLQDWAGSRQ
In short: (§2)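 Endothelium-denuded human umbilical vein rings in Krebs (37 °C, 95% O2/5% CO2, pH 7.40), 2-4 g load, pretreated with indomethacin 5 × 10^-6 M and L-nitroarginine 10^-4 M; antagonist incubated 45 min before a single cumulative bradykinin curve per ring; isometric contraction as % of KCl (60 mM) reference; pKB from KB = [Ant]/(concentration ratio − 1).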

[2] = target: T2, B2 bradykinin receptor (Homo sapiens); experiment: Antagonistic activity against bradykinin B2 receptor as human umbilical vein contraction; in = inactive at 10e-5M; assay type: functional, tissue-based; in short: as §2
[3] = target: T3, B2 bradykinin receptor (Oryctolagus cuniculus) (UniProt Q28642); experiment: In vitro antagonistic activity against kinin-induced rabbit jugular vein contraction by bradykinin B2 receptor; in = inactive at 10e-5M; assay type: functional; in short: as §1
T3 sequence (whole entry): T1 sequence (Q28642 whole entry)

[4] = target: T3, B2 bradykinin receptor (Oryctolagus cuniculus); experiment: In vitro antagonistic activity against kinin-induced rabbit jugular vein contraction by bradykinin B2 receptor; in = inactive at 10e-5M.; assay type: functional; in short: as §1

Kb (B2 bradykinin receptor) | SMILES | also measured
45.7 nM | N=C(N)NCCC[C@@H]1NC(=O)[C@@H]2CC3CCCCC3N2C(=O)[C@H]2Cc3ccccc3CN2C(=O)[C@H](CO)NC(=O)[C@H](Cc2cccs2)NC(=O)CCCNC1=O (some centres undefined) | –
363 nM | NCCCC(=O)N[C@@H](Cc1ccccc1)C(=O)N1Cc2ccccc2C[C@H]1C(=O)N1C2CCCCC2C[C@H]1C(=O)N[C@@H](CCCN=C(N)N)C(=O)O (some centres undefined) (H-[GABA]F[Tic][Oic(3aξ,7aξ)]R-OH) | –
– | NC(N)=NCCC[C@H](NC(=O)[C@@H](Cc1ccccc1)NC(=O)[C@@H](N)CCCN=C(N)N)C(=O)N1CCC[C@H]1C(=O)N1CCC[C@H]1C(=O)NCC(=O)N[C@@H](Cc1ccccc1)C(=O)N[C@@H](CO)C(=O)[C@@H]1CCCN1C(=O)N[C@@H](Cc1ccccc1)C(=O)N[C@H](CCCN=C(N)N)C(=O)O (H-R[dF]RPPGF-X1) | pKb [1]: 5.16
251 nM | NCCCC(=O)N[C@@H](Cc1cccs1)C(=O)N1Cc2ccccc2C[C@H]1C(=O)N1C2CCCCC2C[C@H]1C(=O)N[C@@H](CCCN=C(N)N)C(=O)O (some centres undefined) (H-[GABA][2Thi][Tic][Oic(3aξ,7aξ)]R-OH) | pKb [2]: inactive
309 nM | C[C@@H]1NC(=O)CCCNC(=O)[C@H](CCCN=C(N)N)NC(=O)[C@@H]2CC3CCCCC3N2C(=O)[C@H]2Cc3ccccc3CN2C(=O)[C@H](CO)NC1=O (some centres undefined) | –
40.7 nM | N=C(N)NCCC[C@@H]1NC(=O)[C@@H]2CC3CCCCC3N2C(=O)[C@H]2Cc3ccccc3CN2C(=O)[C@H](Cc2cccs2)NC(=O)CNC1=O (some centres undefined) | pKb [1]: 4.93
75.9 nM | N=C(N)NCCC[C@@H]1NC(=O)[C@H](CCCNC(=N)N)NC(=O)[C@@H]2CC3CCCCC3N2C(=O)[C@H]2Cc3ccccc3CN2C(=O)[C@H](Cc2cccs2)NC1=O (some centres undefined) | –
851 nM | NCC(=O)N[C@@H](Cc1ccccc1)C(=O)N1Cc2ccccc2C[C@H]1C(=O)N1C2CCCCC2C[C@H]1C(=O)N[C@@H](CCCN=C(N)N)C(=O)O (some centres undefined) (H-GF[Tic][Oic(3aξ,7aξ)]R-OH) | pKb [2]: inactive
240 nM | C[C@@H]1NC(=O)CNC(=O)[C@H](CCCN=C(N)N)NC(=O)[C@@H]2CC3CCCCC3N2C(=O)[C@H]2Cc3ccccc3CN2C1=O (some centres undefined) | –
– | N=C(N)NCCC[C@H](NC(=O)[C@@H]1CC2CCCCC2N1C(=O)[C@@H]1Cc2ccccc2CN1C(=O)[C@H](CO)NC(=O)[C@@H]1Cc2ccccc2CN1)C(=O)O (some centres undefined) (H-[Tic]S[Tic][Oic(3aξ,7aξ)]R-OH) | pA2 [3]: inactive
468 nM | NCCCCCCCCCC(=O)N[C@@H](Cc1cccs1)C(=O)N1Cc2ccccc2C[C@H]1C(=O)N1C2CCCCC2C[C@H]1C(=O)N[C@@H](CCCN=C(N)N)C(=O)O (some centres undefined) ({NH(CH2)9CO}-[2Thi][Tic][Oic(3aξ,7aξ)]R-OH) | –
– | NC(N)=NCCC[C@H](NC(=O)[C@@H]1CC2CCCCC2N1C(=O)[C@@H]1Cc2ccccc2CN1C(=O)[C@H](CO)NC(=O)[C@@H](N)Cc1cccs1)C(=O)O (some centres undefined) (H-[2Thi]S[Tic][Oic(3aξ,7aξ)]R-OH) | pA2 [3]: inactive
324 nM | N=C(N)NCCC[C@@H]1NC(=O)[C@@H]2CC3CCCCC3N2C(=O)[C@H]2Cc3ccccc3CN2C(=O)[C@H](Cc2cccs2)NC(=O)CCCNC1=O (some centres undefined) | pKb [2]: inactive
3390 nM | N=C(N)NCCCCCC(=O)N[C@@H](Cc1cccs1)C(=O)N1Cc2ccccc2C[C@H]1C(=O)N1C2CCCCC2C[C@H]1C(=O)N[C@@H](CCCNC(=N)N)C(=O)O (some centres undefined) (X2-[2Thi][Tic][Oic(3aξ,7aξ)]R-OH) | –
63.1 nM | C[C@@H]1NC(=O)[C@H](Cc2cccs2)NC(=O)CCCNC(=O)[C@H](CCCN=C(N)N)NC(=O)[C@@H]2CC3CCCCC3N2C(=O)[C@H]2Cc3ccccc3CN2C1=O (some centres undefined) | –
3020 nM | N=C(N)NCCCCC(=O)N[C@@H](Cc1cccs1)C(=O)N1Cc2ccccc2C[C@H]1C(=O)N1C2CCCCC2C[C@H]1C(=O)N[C@@H](CCCNC(=N)N)C(=O)O (some centres undefined) ({Pentanoyl(5-guanidino)}-[2Thi][Tic][Oic(3aξ,7aξ)]R-OH) | –
– | NCCCC[C@@H]1NC(=O)[C@H](CCCN=C(N)N)NC(=O)[C@@H]2C[C@@H]3CCCC[C@@H]3N2C(=O)[C@H]2Cc3ccccc3CN2C(=O)[C@H](Cc2cccs2)NC1=O | pA2 (B2 bradykinin receptor): 6.84
794 nM | NC(N)=NCCC[C@H](NC(=O)[C@@H]1CC2CCCCC2N1C(=O)[C@@H]1Cc2ccccc2CN1C(=O)[C@H](Cc1cccs1)NC(=O)[C@@H](N)CCCN=C(N)N)C(=O)O (some centres undefined) (H-R[2Thi][Tic][Oic(3aξ,7aξ)]R-OH) | –
490 nM | C[C@@H]1NC(=O)[C@H](Cc2c[nH]c3ccccc23)NC(=O)CCCNC(=O)[C@H](CCCN=C(N)N)NC(=O)[C@@H]2CC3CCCCC3N2C(=O)[C@H]2Cc3ccccc3CN2C1=O (some centres undefined) | –
437 nM | N=C(N)NCCC[C@@H]1NC(=O)[C@@H]2CC3CCCCC3N2C(=O)[C@H]2Cc3ccccc3CN2C(=O)[C@H](CO)NC(=O)[C@@H]2Cc3ccccc3CN2C(=O)CCCNC1=O (some centres undefined) | –
537 nM | N=C(N)NCCC[C@@H]1NC(=O)[C@@H]2CC3CCCCC3N2C(=O)[C@H]2Cc3ccccc3CN2C(=O)[C@H](CO)NC(=O)[C@H](c2ccccc2)NC(=O)CCCNC1=O (some centres undefined) | –
219 nM | CN1CC(=O)N[C@@H](Cc2cccs2)C(=O)N2Cc3ccccc3C[C@@H]2C(=O)N2C3CCCCC3C[C@H]2C(=O)N[C@@H](CCCN=C(N)N)C1=O (some centres undefined) | –
– | C[C@@H]1NC(=O)[C@@H](Cc2ccccc2)NC(=O)CCCNC(=O)[C@H](CCCN=C(N)N)NC(=O)[C@@H]2CC3CCCCC3N2C(=O)[C@H]2Cc3ccccc3CN2C1=O (some centres undefined) | pA2 [4]: inactive
117 nM | N=C(N)NCCC[C@@H]1NC(=O)[C@@H]2CC3CCCCC3N2C(=O)[C@H]2Cc3ccccc3CN2C(=O)[C@H](Cc2ccccc2)NC(=O)CNC1=O (some centres undefined) | pKb [1]: 5.13
912 nM | NC(N)=NCCC[C@H](NC(=O)[C@@H]1CC2CCCCC2N1C(=O)[C@@H]1Cc2ccccc2CN1C(=O)[C@H](CO)NC(=O)[C@@H](N)Cc1ccccc1)C(=O)O (some centres undefined) (H-FS[Tic][Oic(3aξ,7aξ)]R-OH) | –
– | N=C(N)NCCCC(=O)N[C@@H](Cc1cccs1)C(=O)N1Cc2ccccc2C[C@H]1C(=O)N1C2CCCCC2C[C@H]1C(=O)N[C@@H](CCCNC(=N)N)C(=O)O (some centres undefined) ({Butanoyl(4-guanidino)}-[2Thi][Tic][Oic(3aξ,7aξ)]R-OH) | pA2 [4]: inactive
– | NCC(=O)N[C@@H](Cc1cccs1)C(=O)N1Cc2ccccc2C[C@H]1C(=O)N1C2CCCCC2C[C@H]1C(=O)N[C@@H](CCCN=C(N)N)C(=O)O (some centres undefined) (H-G[2Thi][Tic][Oic(3aξ,7aξ)]R-OH) | pKb [1]: 4.79; pA2 [4]: inactive
75.9 nM | NC(N)=NCCC[C@@H]1NC(=O)[C@@H]2CC3CCCCC3N2C(=O)[C@H]2Cc3ccccc3CN2C(=O)[C@H](CO)NC(=O)[C@H](Cc2cccs2)NC(=O)CCNC1=O (some centres undefined) | –
